Data set [1] deals with Human immunodeficiency virus 1. The experiment in a line: Effective concentration to inhibit replication of viral strain HIV-1 IIIB in acutely infected C8166T cells. It counts as functional, organism-based. To be noted: Human immunodeficiency virus 1, C8166T. The method in brief:
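HIV-1 IIIB infected C8166 T cells at MOI 0.001 in complete medium, then cultured 3 days with serially diluted inhibitor. Extracellular p24 core antigen was measured by ELISA on pooled supernatants (8 replicas) to give percent inhibition. EC50 came from a nonlinear Hill fit.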

Data set [2] deals with T1, Human immunodeficiency virus type 1 protease (Human immunodeficiency virus 1, UniProt Q72874). The experiment in a line: In vitro inhibition of HIV-1.
Data set [3] is described as follows: The plasma concentration is evaluated after oral administration of 5 mg/kg. It counts as ADME, organism-based. On the set-up: dose 5 mg/kg, route oral.
Data set [4] is described as follows: The compound was evaluated for oral bioavailability in the rat at a peroral (po) dose of 5 mg/kg. As to conditions: in vivo. It counts as ADME, organism-based.
Data set [5] is described as follows: Area Under the Curve (AUC) for the compound is evaluated after the oral administration at 5 mg/kg. The format is ADME, organism-based. Also noted: dose 5 mg/kg, route oral. To be noted: in vivo.
Data set [6] can be described thus: Half life for the clearance after intravenous (iv) administration of 1 mg/kg. The format is ADME, organism-based. On the set-up: dose 1 mg/kg, route intravenous. As to conditions: in vivo.
Data set [7] is described as follows: Oral bioavailability in rat (dose 5 mg/kg). The format is ADME, organism-based. To be noted: in vivo.
A short description of data set [8]: Half life for the clearance after intravenous (iv) administration of dose of 1 mg/kg. It counts as ADME, organism-based. On the set-up: dose 1 mg/kg, route intravenous. To be noted: in vivo.
Data set [9] has as its system Human immunodeficiency virus 2. Nature of the data set: Effective concentration to inhibit replication of viral strain HIV-2 ROD in acutely infected C8166T cells. It counts as functional, organism-based. As to conditions: Human immunodeficiency virus 2, C8166T.
The target in data set [10] is T1, Human immunodeficiency virus type 1 protease. The experiment in a line: The inhibitory concentration was evaluated for viral strains HIV-2 ROD using a HIV protease HPLC based assay.
The test system of data set [11] is Human immunodeficiency virus 2. Nature of the data set: The binding affinity is evaluated for viral strains HIV-2 ROD. The format is functional, organism-based.
For data set [12], the system named is Human immunodeficiency virus 1. Nature of the data set: The binding affinity is evaluated for viral strains HIV-1 IIIB. It counts as functional, organism-based.
Data set [13] deals with Human immunodeficiency virus 2. The experiment in a line: The binding affinity is evaluated for viral strains HIV-2 ROD. It counts as functional, organism-based.
Data set [14] is described as follows: The plasma concentration is evaluated after oral administration a dose of 5 mg/kg. The format is ADME, organism-based. On the set-up: dose 5 mg/kg, route oral.

pEC50, pIC50, pKi: −log10 of the molar value.

The results in this text go back to ChEMBL document CHEMBL1132975, “2',6'-Dimethylphenoxyacetyl: a new achiral high affinity P(3)-P(2) ligand for peptidomimetic-based HIV protease inhibitors” (J Med Chem, 2000).

For `Cc1cccc(C)c1OCC(=O)N[C@@H](Cc1ccccc1)[C@H](O)CN1CC[C@@H](SCc2ccncc2)C[C@H]1C(=O)NC(C)(C)C`, in [1], the pEC50 is 8.40. The compound further gave a pIC50 in data set [2] of 8.74. In data set [3], this compound yielded a Cmax of 1660 nM. The compound further yielded a bioavailability in data set [4] of 22%. This compound also returned an AUC in [5] of 1.71 µM·h. The compound further showed a half-life in data set [6] of 42 min.
In turn, `Cc1cccc(C)c1OCC(=O)N[C@@H](Cc1ccccc1)[C@H](O)CN1C[C@H]2CCCC[C@H]2C[C@H]1C(=O)NC(C)(C)C` gave a pEC50 in [1] of 7.00. In [2], this compound had a pIC50 of 8.08.
Consider `Cc1ccccc1COC(=O)N[C@@H](Cc1ccccc1)[C@H](O)CN1CC[C@@H](OCc2ccncc2)C[C@H]1C(=O)NC(C)(C)C`, for which, in data set [2], the pIC50 was 6.68.
Same read-out and setting: as for `CC(C)(C)NC(=O)[C@@H]1C[C@H](OCc2ccncc2)CCN1C[C@@H](O)[C@H](Cc1ccccc1)NC(=O)CCCc1ccccc1`, the figure is below 4.70.
Compound `Cc1cc(S[C@@H]2CCN(C[C@@H](O)[C@H](Cc3ccccc3)NC(=O)COc3c(C)cccc3C)[C@H](C(=O)NC(C)(C)C)C2)nc(C)n1` showed a negative-log EC50 (pEC50) in data set [1] of 9.00. In data set [7], the bioavailability turned out to be 29%. Further, the pIC50 in [2] was 8.82. The compound also registered an area under the curve (AUC) in [5] of 1.67 µM·h. In addition, the half-life in [8] is 102 min.
In data set [2], `Cc1cccc(C)c1OC(C)C(=O)N[C@@H](Cc1ccccc1)[C@H](O)CN1CC[C@@H](OCc2ccncc2)C[C@H]1C(=O)NC(C)(C)C` (stereo not given in full) had a pIC50 of 7.70.
In [1], `Cc1cccc(C)c1OCC(=O)N[C@@H](Cc1ccccc1)[C@H](O)CN1CC[C@@H](OCc2ccncc2)C[C@H]1C(=O)NC(C)(C)C` showed a pEC50 of 7.62. This compound showed a pIC50 in [2] of 8.15.
Consider `Cc1c(O)cccc1C(=O)N[C@@H](Cc1ccccc1)[C@H](O)CN1CC[C@@H](OCc2ccncc2)C[C@H]1C(=O)NC(C)(C)C`, for which the pEC50 in data set [1] is 7.49. This compound also showed a pIC50 in [2] of 7.92.
The compound `CC(C)(C)NC(=O)[C@@H]1C[C@H](OCc2ccncc2)CCN1C[C@@H](O)[C@H](Cc1ccccc1)NC(=O)CSc1ccccc1` gave a pIC50 in [2] of 5.38.
As for `Cc1ccccc1CCC(=O)N[C@@H](Cc1ccccc1)[C@H](O)CN1CC[C@@H](OCc2ccncc2)C[C@H]1C(=O)NC(C)(C)C`, in [2], the pIC50 is 5.60.
As for `CC(C)(C)NC(=O)[C@@H]1C[C@H](OCc2ccncc2)CCN1C[C@@H](O)[C@H](Cc1ccccc1)NC(=O)CCc1ccccc1`, in data set [2], the pIC50 was 5.85.
Still for that read-out and setting: the figure for `CC(C)(C)NC(=O)[C@@H]1C[C@H](OCc2ccncc2)CCN1C[C@@H](O)[C@H](Cc1ccccc1)NC(=O)COc1ccccc1` is 5.96; for `Cc1cccc(C)c1CCC(=O)N[C@@H](Cc1ccccc1)[C@H](O)CN1CC[C@@H](OCc2ccncc2)C[C@H]1C(=O)NC(C)(C)C` it is 5.62.
For the compound `CC(C)(C)NC(=O)[C@@H]1C[C@H](OCc2ccncc2)CCN1C[C@@H](O)[C@H](Cc1ccccc1)NC(=O)OCc1ccccc1`, in [2], the pIC50 is 6.40.
The compound `Cc1ccccc1OCC(=O)N[C@@H](Cc1ccccc1)[C@H](O)CN1CC[C@@H](OCc2ccncc2)C[C@H]1C(=O)NC(C)(C)C` gave a pIC50 in [2] of 6.92.
Consider `CC(C)[C@H](NC(=O)c1ccc2ccccc2n1)C(=O)N[C@@H](Cc1ccccc1)[C@H](O)CN1CC[C@@H](OCc2ccncc2)C[C@H]1C(=O)NC(C)(C)C`, for which the pEC50 in [1] is 8.30; in data set [9], 7.60. Besides, the pIC50 in data set [10] was 8.00. Moreover, the pKi in data set [11] was 9.89; in [12], 10.51.
In turn, `CC(C)(C)NC(=O)[C@@H]1C[C@H](OCc2ccncc2)CCN1C[C@@H](O)[C@H](Cc1ccccc1)NC(=O)O[C@@H]1CCOC1` had a pIC50 in data set [2] of 6.59.
Consider `Cc1cccc(C)c1OCC(=O)N[C@@H](Cc1ccccc1)[C@H](O)CN1CC[C@@H](Sc2ccncc2)C[C@H]1C(=O)NC(C)(C)C`, for which the pEC50 was 8.70 in data set [1] and 8.52 in [9]. In [7], the bioavailability came out at 61%. For the same compound, the values for the pKi in data set [13] and in data set [12] were 10.64 and 11.22, respectively. In [5], the AUC was 1.77 µM·h. This compound had a half-life in data set [6] of 24 min.
As for `Cc1cccc(C)c1OCC(=O)N[C@@H](Cc1ccccc1)[C@H](O)CN(CC(C)C)S(=O)(=O)c1ccc(N)cc1`, the negative-log EC50 (pEC50) in data set [1] was 7.70. The same compound had a pIC50 in data set [2] of 8.59.
For the compound `Cc1cccc(C)c1OCC(=O)N[C@@H](Cc1ccccc1)[C@H](O)CN1CC[C@@H](SCc2cccnc2)C[C@H]1C(=O)NC(C)(C)C`, in data set [1], the pEC50 was 8.22. Besides, the bioavailability in data set [7] turned out to be 37%. The same compound had a pIC50 in data set [2] of 8.77. Further, the Cmax in data set [14] came out at 2320 nM. For the same compound, the AUC in data set [5] was 3.26 µM·h. In [6], this compound showed a half-life of 30 min.
`Cc1cccc(C)c1COC(=O)N[C@@H](Cc1ccccc1)[C@H](O)CN1CC[C@@H](OCc2ccncc2)C[C@H]1C(=O)NC(C)(C)C`: in data set [2], the pIC50 is 6.38.
The same measure, in the same setting: the figure for `CC(C)(C)NC(=O)[C@@H]1C[C@H](OCc2ccncc2)CCN1C[C@@H](O)[C@H](Cc1ccccc1)NC(=O)/C=C/c1ccccc1` is 4.96.

The pEC50 is the negative decadic logarithm of the EC50, by convention in mol/L. The term pIC50 denotes the IC50 on a negative log10 scale, so that one unit is a factor of ten. Read a low pIC50 as a large IC50. What is called Cmax is the highest concentration seen after dosing. Usually bioavailability stands for dose-corrected exposure relative to a reference, in per cent. A high value points to much systemic uptake. For orientation: AUC means concentration integrated over time. A higher AUC goes with more exposure. The half-life is how long it takes for the measured level to halve. Low readings indicate rapid decline, high ones slow decline. What is called pKi is the negative decadic logarithm of the Ki, by convention in mol/L.
